The nature of data set [1]: Cytotoxicity against mouse B16 cells assessed as cell viability at 20 uM after 2 days by tetrazolium reduction assay. It counts as cell-based. The following applies: read-out: Activity. An outline of the steps:
(§1)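 B16 cells seeded at 1.5 × 10⁴ per well, cultured 1 day, then given compound in ethanol (stock 0–10 mM) and incubated 2 days. Medium aspirated and viability measured with a tetrazolium reagent. Values are means of 8 or 9 wells, with Student's t-test against control.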

Data set [2] concerns the target T1, Tyrosinase (Mus musculus, UniProt P11344).
T1 sequence (P11344 whole entry): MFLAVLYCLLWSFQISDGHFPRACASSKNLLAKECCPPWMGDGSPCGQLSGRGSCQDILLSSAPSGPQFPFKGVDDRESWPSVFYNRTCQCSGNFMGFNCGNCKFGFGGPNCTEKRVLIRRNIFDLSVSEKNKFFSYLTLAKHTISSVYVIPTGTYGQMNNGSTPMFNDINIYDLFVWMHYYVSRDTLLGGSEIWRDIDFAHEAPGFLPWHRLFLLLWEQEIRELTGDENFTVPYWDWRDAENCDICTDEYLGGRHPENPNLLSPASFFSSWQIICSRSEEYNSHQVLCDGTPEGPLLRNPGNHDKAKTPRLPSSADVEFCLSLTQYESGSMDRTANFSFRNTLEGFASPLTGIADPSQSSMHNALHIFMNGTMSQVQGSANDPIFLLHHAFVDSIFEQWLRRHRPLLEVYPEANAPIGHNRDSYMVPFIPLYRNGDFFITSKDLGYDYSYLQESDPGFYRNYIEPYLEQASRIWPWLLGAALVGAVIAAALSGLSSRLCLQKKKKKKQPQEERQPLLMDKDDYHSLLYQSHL
As to the kind of experiment: Inhibition of catecholase activity of tyrosinase in mouse B16 cells assessed as dopachrome formation. It counts as cell-based.

Data set [3] has as its system B16. Briefly: Antimelanogenic activity in mouse B16 cells assessed as inhibition of extracellular melanin formation after 2 days. Conditions: B16, 48 h.
Data set [4] relates to B16. As to the kind of experiment: Cytotoxicity against mouse B16 cells assessed as cell viability at 10 to 30 uM after 2 days by tetrazolium reduction assay. It counts as cell-based. Conditions: b16, 48 h. In outline: as §1
The target of data set [5] is T1, Tyrosinase. As to the kind of experiment: Apparent noncompetitive inhibition of catecholase activity of tyrosinase in mouse B16 cells by Lineweaver-Burke plot analysis. It counts as cell-based. The following applies: read-out: Ki(app). In outline:
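Tyrosinase extracted from B16 cells (DMEM, 15% FBS) was assayed with L-DOPA in 50 mM phosphate buffer pH 6.8 at 37 °C. Dopachrome formation over 5 min was read at 475 nm (ε = 3700 M⁻¹ cm⁻¹). Inhibitor was tested at several fixed levels (e.g. 0–70 µM), L-DOPA was varied, Lineweaver–Burk lines were fitted by least squares, and apparent Ki was derived.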

Data set [6] can be described thus: Cytotoxicity against human HMVII cells assessed as cell viability at 40 uM after 2 days by tetrazolium reduction assay. It counts as cell-based. The following applies: hmv-2, 48 h. An outline of the steps: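 HMV-II cells given compound in ethanol and incubated 2 days, then viability measured by tetrazolium reduction. Values are % control, mean ± SEM (n = 3–4) from a representative repeated experiment.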

Data set [7] relates to B16. As to the kind of experiment: Antimelanogenic activity in mouse B16 cells assessed as inhibition of intracellular melanin accumulation at 2 to 40 uM after 2 days. The format is functional, cell-based. An outline of the steps:
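B16 cells grown in DMEM with 15% FBS, seeded at 7.5 × 10⁴ cells per well, cultured 1 day, then given compound in ethanol and incubated 2 days. Cells scraped, washed with PBS and sonicated in 0.2 ml 1 N NaOH. Intracellular melanin read as homogenate absorbance at 415 nm, expressed as % control.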

For data set [8], the system named is B16. Briefly: Cytotoxicity against mouse B16 cells assessed as cell viability at < 30 uM after 2 days by tetrazolium reduction assay. The following applies: b16, 48 h. The format is cell-based. An outline of the steps:
as §1

Data set [9] relates to B16. Briefly: Ratio of IC50 of drug to IC50 of kojic acid for antimelanogenic activity in mouse B16 cells. It counts as functional. In outline: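 B16 cells (1.5 × 10⁴ per well) were cultured 1 day, given compound in ethanol (stock 0–10 mM), and incubated 2 days. Medium darkening from extracellular melanin was read at 415 nm and IC50 derived.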
A short description of data set [10]: Antimelanogenic activity in human HMVII cells assessed as inhibition of intracellular melanin accumulation at 20 to 40 uM after 2 days. It counts as functional, HMV-2.
Data set [11] in a line: Cytotoxicity against mouse B16 cells assessed as cell viability at 200 uM after 2 days by tetrazolium reduction assay. It counts as cell-based. Conditions: read-out: Activity. An outline of the steps: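 B16 mouse melanoma cells in DMEM with 15% FBS, seeded at 1.5 × 10⁴ cells per well and cultured 1 day. Compound then added in ethanol and incubated 2 days. Medium aspirated and viability read with a tetrazolium reagent. Means of 8 or 9 wells, Student's t-test versus control.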

In data set [12] the target is T2, Tyrosinase (Mus musculus) (UniProt P11344).
T2 sequence (whole entry): T1 sequence (P11344 whole entry)
Briefly: Inhibition of catecholase activity of tyrosinase in mouse B16 cells assessed as residual activity at […] measured after preincubation presence of L-DOPA substrate. The format is cell-based. The following applies: TDE = time-dependent effect. In outline:
(§2)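 Enzyme was preincubated with inhibitor (added in ethanol as a 20 mM stock) in 50 mM phosphate buffer pH 6.8, with or without 0.125 mM L-DOPA, at 37 °C for 5, 10, 20 or 30 min. Buffer containing 5.3 mM L-DOPA was then added and dopachrome read at 475 nm. Control (=100) was 31 min preincubation without inhibitor; mean ± sd, n = 3.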

For data set [13], the target named is T2, Tyrosinase (Mus musculus). Briefly: Inhibition of catecholase activity of tyrosinase in mouse B16 cells assessed as residual activity at […] preincubated for 5 to 30 mins in absence of L-DOPA substrate. The format is cell-based. An outline of the steps: as §2

Molecules are shown by their SMILES. Active and inactive are the calls of the source. The calls are words filed in the database; no cut-off is given here.

A word on the IC50: it is the concentration needed to halve the response being measured. For the molecule `NCCc1c[nH]c2ccc(O)cc12` [SEROTONIN], the viability at 48 h, 20 µM in data set [1] stood at 101%. Further, the IC50 was 550 µM at Tyrosinase [2] and greater than 30 µM in the data set with B16 [3].
In the case of `O=C(NCCc1c[nH]c2ccccc12)c1ccccc1`, the viability at 48 h, 20 µM in data set [1] was 85%. The Activity result with B16 [4] was “Toxic”.
For `O=C(NCCc1c[nH]c2ccccc12)c1ccc(O)c(O)c1`, in that order: 69% and “Toxic”.
For `COc1ccc2[nH]cc(CCNC(=O)/C=C/c3ccc(O)c(O)c3)c2c1`, in that order: 41% and “Toxic”.
With `O=C(NCCc1c[nH]c2ccc(O)cc12)c1ccc(O)c(O)c1`, the Ki at Tyrosinase [5] was 64 µM. The figures for the Activity result (in data set [6]; in the data set on B16 [8]) were “Toxic” and “Non-toxic”, respectively. Besides, the result in the data set with B16 [7] was inactive. The viability at 48 h, 20 µM in data set [1] is 99%. Moreover, the concentration for half-maximal inhibition (IC50) on Tyrosinase [2] is 73 µM; in the data set on B16 [3], 3 µM. Moreover, in the data set with B16 [9], the “Ratio IC50” value is on record as 40. The “inhibition (INH)” value in [10] was 20%.
With `COc1cc(/C=C/C(=O)NCCc2c[nH]c3ccccc23)ccc1O`, the viability at 48 h, 20 µM in data set [1] turned out to be 102%. The IC50 in the data set with B16 [3] is greater than 30 µM.
As for `Oc1ccc2[nH]ccc2c1`, the viability at 48 h, 20 µM in data set [1] is 100%. Also, the figures for the IC50 at Tyrosinase [2] and in the data set on B16 [3] were 68 µM and 13 µM, respectively.
Consider `O=C(/C=C/c1ccc(O)c(O)c1)NCCc1ccc(O)cc1`, for which, in data set [1], the viability at 48 h, 20 µM amounted to 84%. Besides, the Activity entry in the data set with B16 [4] is given as “Toxic”.
`O=C(NCCc1c[nH]c2ccc(O)cc12)c1ccccc1`: the viability at 48 h, 20 µM in [1] came to 96%. Besides, the figures for the IC50 at Tyrosinase [2] and in the data set with B16 [3] were 333 µM and greater than 30 µM, respectively.
For `O=C(NCCc1c[nH]c2ccc(O)cc12)c1ccc(O)cc1`, the viability at 48 h, 20 µM in data set [1] stood at 100%. The 50% inhibitory concentration (IC50) at Tyrosinase [2] was 233 µM; in the data set with B16 [3] it was greater than 30 µM.
For the molecule `O=c1cc(CO)occ1O` [KOJIC ACID], the viability at 48 h, 200 µM in [11] was found to be 99%. In the data set on B16 [3], the concentration for half-maximal inhibition (IC50) amounted to 111 µM.
Regarding `NC(=O)c1ccc(O)c(O)c1` [PROTOCATECHUAMIDE], the Ki on Tyrosinase [5] (in the assay text read “Competitive” for “Apparent noncompetitive”) is 3700 µM.
Regarding `CC(=O)NCCc1c[nH]c2ccc(O)cc12` [ACETYLSEROTONIN], in data set [12], the Activity entry is “tde”. Moreover, the Ki at Tyrosinase [5] was 240 µM. Besides, the viability at 48 h, 20 µM in data set [1] was 93%. The half-inhibitory concentration (IC50) at Tyrosinase [2] was 311 µM; in the data set on B16 [3], greater than 30 µM. In data set [13], the result was Active.
In the case of `O=C(NCCc1ccc(O)cc1)c1ccc(O)c(O)c1`, in [1], the viability at 48 h, 20 µM amounted to 88%. The Activity entry in the data set with B16 [4] is “Toxic”.
For `O=C(/C=C/c1ccc(O)c(O)c1)NCCc1c[nH]c2ccccc12`, in that order: 54% and “Toxic”.
Consider `COc1cc(C(=O)NCCc2c[nH]c3ccc(O)cc23)ccc1O`, for which the viability at 48 h, 20 µM in data set [1] was 93%. Besides, the Activity result in the data set with B16 [8] is on record as “Non-toxic”. The figures for the 50% inhibitory concentration (IC50) on Tyrosinase [2] and with B16 [3] were 211 µM and greater than 30 µM, respectively.
Turning to `O=C(NCCc1c[nH]c2ccc(O)cc12)c1ccc(O)cc1O`, the viability at 48 h, 20 µM in [1] was determined as 101%. Besides, the Activity result in the data set with B16 [8] is reported as “Non-toxic”. Further, the results for the IC50 on Tyrosinase [2] and with B16 [3] were 42 µM and 15 µM, respectively.
`O=C(NCCc1c[nH]c2ccccc12)c1ccc(O)cc1`: the viability at 48 h, 20 µM in data set [1] was 94%. For the same molecule, in the data set on B16 [3], the IC50 was greater than 30 µM.
Regarding `COc1cc(/C=C/C(=O)NCCc2c[nH]c3ccc(O)cc23)ccc1O` [N-FERULOYL SEROTONIN], the viability at 48 h, 20 µM in [1] is 100%. The Activity entry with B16 [8] was “Non-toxic”. The values for the 50% inhibitory concentration (IC50) on Tyrosinase [2] and in the data set on B16 [3] were 216 µM and 23 µM, respectively.
For `O=C(/C=C/c1ccc(O)c(O)c1)NCCc1c[nH]c2ccc(O)cc12` [N-CAFFEOYLSEROTONIN], in that order: 99%, “Non-toxic”, 28 µM and 15 µM.
